Assay results from paper PMC7115694 (European Journal of Medicinal Chemistry, 2010).
Marks after values point to notes of the source that are not given here.

Legend:
Assay type in all cases: cell-based
Staphylococcus aureus = experiment: MIC by tube dilution method; conditions: observed, S. aureus, 37 °C 24 h
Bacillus subtilis = experiment: MIC by tube dilution method; conditions: observed, B. subtilis, 37 °C 24 h
Method in brief: (§1)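 Test compound is diluted in double strength nutrient broth (I.P.) by tube dilution, with ciprofloxacin as reference. Samples incubated at 37 °C for 24 h. MIC is the lowest concentration inhibiting microbial growth, transformed into pMIC for analysis.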

Escherichia coli = experiment: MIC by tube dilution method; conditions: observed, E. coli, 37 °C 24 h
Method in brief: as §1

[1] = tested on: S. aureus, B. subtilis and E. coli; experiment: Average antibacterial activity; conditions: average antibacterial activity (pMICsa + pMICbs + pMICec)/3
Candida albicans = experiment: MIC by tube dilution method; conditions: observed, C. albicans, 37 °C 48 h
Aspergillus niger = experiment: MIC by tube dilution method; conditions: observed, A. niger, 25 °C 7 d
C. albicans and A. niger = experiment: Average antifungal activity; conditions: average antifungal activity (pMICca + pMICan)/2
[2] = tested on: S. aureus, B. subtilis, E. coli, C. albicans and A. niger; experiment: Average antimicrobial activity; conditions: mean of five pMIC values
Feline Herpes virus = experiment: organism not typed; conditions: CRFK, read-out: EC50 Feline Corona Virus
Para-influenza-3 virus = experiment: organism not typed; conditions: Vero, read-out: EC50 Para-influenza-3 virus
Reovirus-1 = experiment: organism not typed; conditions: Vero, read-out: EC50 Reovirus-1
HEL cells = experiment: Cytotoxicity in uninfected cell cultures; conditions: microscopically detectable alteration of cell morphology
Method in brief: (§2)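 Uninfected cell cultures are exposed to serial dilutions of test compound in parallel with the virus cytopathicity assays. Cells are examined microscopically. Minimum cytotoxic concentration is the lowest concentration causing a microscopically detectable alteration of normal cell morphology.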

HeLa cells = experiment: Cytotoxicity in uninfected cell cultures; conditions: cell morphology
Method in brief: as §2

Vero cells = experiment: Cytotoxicity in uninfected cell cultures; conditions: cell morphology
Method in brief: as §2

Structure (SMILES)	pMICsa (Staphylococcus aureus)	pMICbs (Bacillus subtilis)	pMICec (Escherichia coli)	pMICab [1]	pMICca (Candida albicans)	pMICan (Aspergillus niger)	pMICaf (C. albicans and A. niger)	pMICam [2]	EC50 (Feline Herpes virus)	EC50 (Para-influenza-3 virus)	EC50 (Reovirus-1)	Minimum cytotoxic concentration (HEL cells)	Cytotoxicity Minimum cytotoxic concentration (HeLa cells)	Minimum cytotoxic concentration (Vero cells)
O=C(O)c1cn(C2CC2)c2cc(N3CCNCC3)c(F)cc2c1=O [Ciprofloxacin, ciprofloxacin, reference compound]	2.61*	2.61*	2.61*	2.61	–	–	–	–	–	–	–	–	–	–
Nc1ccccc1C(=O)n1c(-c2ccc(S(=O)(=O)O)cc2)nc2ccccc21 [Compound 1]	1.80	2.03	2.40	2.08	1.70	1.50	1.60	1.89	> 4 µg/mL	> 4 µg/mL	> 4 µg/mL	>100 µg/mL	≥20 µg/mL	–
O=C(c1ccccc1)n1c(-c2ccc(S(=O)(=O)O)cc2)nc2ccccc21 [Compound 2]	2.08	2.12	2.12	2.11	1.78	1.48	1.63	1.92	> 100 µg/mL	> 100 µg/mL	> 100 µg/mL	>100 µg/mL	>100 µg/mL	>100 µg/mL
Nc1ccc(C(=O)n2c(-c3ccc(S(=O)(=O)O)cc3)nc3ccccc32)cc1 [Compound 3]	2.10	1.80	2.10	2.00	1.20	1.50	1.35	1.74	> 100 µg/mL	> 100 µg/mL	> 100 µg/mL	>100 µg/mL	>100 µg/mL	>100 µg/mL
O=C(c1ccccc1Cl)n1c(-c2ccc(S(=O)(=O)O)cc2)nc2ccccc21 [Compound 4]	2.09	1.82	2.42	2.11	1.52	1.22	1.37	1.81	> 100 µg/mL	> 100 µg/mL	> 100 µg/mL	>100 µg/mL	>100 µg/mL	>100 µg/mL
O=C(c1ccc(Cl)cc1)n1c(-c2ccc(S(=O)(=O)O)cc2)nc2ccccc21 [Compound 5]	2.12	2.13	2.42	2.22	1.52	1.22	1.37	1.88	> 100 µg/mL	> 100 µg/mL	> 100 µg/mL	>100 µg/mL	>100 µg/mL	>100 µg/mL
O=C(c1cccc(O)c1)n1c(-c2ccc(S(=O)(=O)O)cc2)nc2ccccc21 [Compound 6]	2.10	2.15	2.40	2.22	1.50	1.20	1.35	1.87	> 100 µg/mL	> 100 µg/mL	> 100 µg/mL	>100 µg/mL	>100 µg/mL	>100 µg/mL
O=C(c1ccc(O)cc1O)n1c(-c2ccc(S(=O)(=O)O)cc2)nc2ccccc21 [Compound 7]	2.12	2.42	2.42	2.32	1.52	1.22	1.37	1.94	> 100 µg/mL	> 100 µg/mL	> 100 µg/mL	100 µg/mL	>100 µg/mL	>100 µg/mL
COc1ccc(C(=O)n2c(-c3ccc(S(=O)(=O)O)cc3)nc3ccccc32)cc1 [Compound 8]	2.12	2.12	2.12	2.12	1.51	1.21	1.36	1.82	> 100 µg/mL	> 100 µg/mL	> 100 µg/mL	>100 µg/mL	>100 µg/mL	>100 µg/mL
O=C(c1ccc([N+](=O)[O-])cc1)n1c(-c2ccc(S(=O)(=O)O)cc2)nc2ccccc21 [Compound 9, 4-[1-(4-Nitrobenzoyl)-1H-benzoimidazol-2-yl]-benzenesulfonic acid]	2.43	2.43	2.43	2.43	2.13	1.53	1.83	2.19	> 100 µg/mL	> 100 µg/mL	> 100 µg/mL	>100 µg/mL	>100 µg/mL	>100 µg/mL
C/C=C/C(=O)n1c(-c2ccc(S(=O)(=O)O)cc2)nc2ccccc21 [Compound 12]	1.85	1.85	1.85	1.85	1.44	0.84	1.14	1.57	> 100 µg/mL	> 100 µg/mL	> 100 µg/mL	>100 µg/mL	>100 µg/mL	>100 µg/mL
C=CC(=O)n1c(-c2ccc(S(=O)(=O)O)cc2)nc2ccccc21 [Compound 13]	1.72	2.02	2.32	2.02	1.42	1.12	1.27	1.72	> 20 µg/mL	> 100 µg/mL	> 100 µg/mL	100 µg/mL	>100 µg/mL	>100 µg/mL
C=C(C)C(=O)n1c(-c2ccc(S(=O)(=O)O)cc2)nc2ccccc21 [Compound 14]	1.74	1.74	2.04	1.84	1.44	1.14	1.29	1.62	> 100 µg/mL	> 100 µg/mL	> 100 µg/mL	>100 µg/mL	>100 µg/mL	>100 µg/mL
O=C(c1cccnc1)n1c(-c2ccc(S(=O)(=O)O)cc2)nc2ccccc21 [Compound 15]	2.13	2.13	2.39	2.22	1.75	1.48	1.62	1.98	> 100 µg/mL	> 100 µg/mL	> 100 µg/mL	>100 µg/mL	>100 µg/mL	>100 µg/mL
O=C(c1ccccc1O)n1c(-c2ccc(S(=O)(=O)O)cc2)nc2ccccc21 [Compound 16]	2.10	2.10	2.26	2.15	1.50	1.50	1.50	1.89	> 100 µg/mL	> 100 µg/mL	> 100 µg/mL	>100 µg/mL	>100 µg/mL	>100 µg/mL
CCCCCCCC/C=C/CCCCCCCC(=O)n1c(-c2ccc(S(=O)(=O)O)cc2)nc2ccccc21 [Compound 18, 4-(1-octadec-9-enoyl-1H-benzoimidazol-2-yl)-benzenesulfonic acid]	2.24	2.24	1.85	2.11	1.94	1.63	1.79	1.98	> 100 µg/mL	> 100 µg/mL	> 100 µg/mL	>100 µg/mL	>100 µg/mL	>100 µg/mL
OC(Cn1cncn1)(Cn1cncn1)c1ccc(F)cc1F [Fluconazole, fluconazole, reference compound]	–	–	–	–	2.64**	2.64**	2.64	–	–	–	–	–	–	–
